M5 ag = human M5 muscarinic receptor agonists, primary screen, CHO-K1 cells, Fluo-8 calcium fluorescence; Muscarinic acetylcholine receptor M5 (Homo sapiens), P08912; CHO-K1 hM5 cells; 0% DMSO wells, 100% maximal acetylcholine response; activation, % at 3 µM; actives 0.19% (n = 360,000); AID 624037, 2012;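 active means activation above the run's mean over test compounds plus 3 SD, cut at about 23% in these data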;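 further: signal is peak over basal fluorescence ratio across the kinetic read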
CHRM5 PAM = human M5 muscarinic receptor positive allosteric modulators, primary screen, CHO-K1 cells, Fluo-8 calcium fluorescence; CHO-K1 hM5, ACh EC20 PAM; 0% = ACh EC20, 100% = ACh EC100; actives 0.3% (n = 360,000); activation, % at 3 µM; Muscarinic acetylcholine receptor M5 (Homo sapiens), P08912; AID 624038, 2012;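 active means activation above the run cutoff, the mean activation of all test compounds plus 3 SD, cut at about 18% in these data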
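System: CHO-K1 cell line with stable human muscarinic M5 receptor expression | Also added: EC20 acetylcholine as agonist stimulus | Compound: One concentration, 3 µM final (nominal) | Timing: Fluo-8 loading 80 min at 37 °C plus 30 min room temperature | Measured by: Fluo-8 calcium dye fluorescence, kinetic read | Read-out basis: % activation, ACh-normalized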
M4 ag = human M4 muscarinic receptor agonists, primary screen, CHO-K1 cells, Fluo-8 calcium fluorescence; CHO-K1 hM4/Gqi5; vehicle 0%, full acetylcholine response 100%; activation, % at 3 µM; actives 0.14% (n = 360,000);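 active means activation above the run mean over all test wells plus 3 SD, cut at about 32% in these data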;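 further: peak over basal fluorescence ratio per well then scaled between controls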
Target sequence (P08173 whole entry, looked up): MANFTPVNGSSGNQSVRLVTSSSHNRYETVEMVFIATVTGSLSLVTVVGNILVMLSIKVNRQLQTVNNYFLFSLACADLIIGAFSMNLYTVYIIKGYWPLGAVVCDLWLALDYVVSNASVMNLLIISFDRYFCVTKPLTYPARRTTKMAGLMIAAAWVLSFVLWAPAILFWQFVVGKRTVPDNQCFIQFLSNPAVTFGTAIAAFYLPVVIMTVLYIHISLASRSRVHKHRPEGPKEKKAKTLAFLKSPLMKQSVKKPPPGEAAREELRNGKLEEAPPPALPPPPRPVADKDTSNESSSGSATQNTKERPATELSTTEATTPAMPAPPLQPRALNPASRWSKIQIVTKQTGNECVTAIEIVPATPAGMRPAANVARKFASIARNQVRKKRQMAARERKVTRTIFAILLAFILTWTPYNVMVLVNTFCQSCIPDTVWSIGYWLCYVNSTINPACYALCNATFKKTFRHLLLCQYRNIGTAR
CHRM4 antagonist = human M4 muscarinic receptor antagonists, primary screen, CHO cells, Fluo-8 calcium fluorescence; inhibition, % at 3 µM; Muscarinic acetylcholine receptor M4 (Homo sapiens), P08173; CHO-hM4 cells, ACh EC80; actives 0.73% (n = 360,000);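 active means inhibition above its plate's cutoff, the mean inhibition of sample wells plus 3 SD, cut at about 27% in these data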
M5 antag = human M5 muscarinic receptor antagonists, primary screen, CHO cells, Fluo-8 calcium fluorescence | AID 624040, 2012 | CHO-hM5 cells, ACh EC80 | actives 0.59% (n = 360,000) | inhibition, % at 3 µM | Muscarinic acetylcholine receptor M5 (Homo sapiens), P08912;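 active means inhibition above a per-plate cutoff, the mean of that plate's test compounds plus 3 SD, cut at about 27% in these data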
M4 PAM = human M4 muscarinic receptor positive allosteric modulators, primary screen, CHO-K1 cells, Fluo-8 calcium fluorescence. Muscarinic acetylcholine receptor M4 (Homo sapiens), P08173. CHO-K1 hM4/Gqi5, ACh EC20; 0% = ACh EC20, 100% = maximal ACh. activation, % at 3 µM. actives 0.4% (n = 360,000). AID 624126, 2012;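 active means activation above its plate's cutoff, the mean activation of sample wells plus 3 SD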
Hits are given with their value; – = inactive. Compounds with a hit are over-represented: about 1.9% of the library has one in this group of screens.

SMILES	M5 ag	CHRM5 PAM	M4 ag	CHRM4 antagonist	M5 antag	M4 PAM
CCOc1cccc(-c2c(C(=O)N/N=C/c3ccc(Br)cc3)nnn2-c2nonc2N)c1	–	18	–	–	–	–
CCn1c(=O)n(CC)c2cc(NC(=O)c3ccccc3Cl)ccc21	–	20.3	–	–	–	–
COc1ccc2ccccc2c1C1NC(=O)c2ccccc2N1 (centres undefined)	–	–	–	–	–	–
CCOc1ccc(NC(=O)NNC(=O)COc2ccc3ccccc3c2)cc1	–	34	–	–	–	–
C(=C\c1ccccc1)/CN1CCN(C(c2ccnc3ccccc23)c2nnnn2C2CCCC2)CC1 (centres undefined)	–	–	–	31.2	86.0	–
c1ccc(C2(CN3CCNC[C@H]3Cc3cccc4ccccc34)CC2)cc1	–	–	–	–	–	28.5
Cc1ccc(/C=C2\SC(N3CCN(C(c4ccccc4)c4ccccc4)CC3)=NC2=O)o1	–	–	–	82	38	–
Cc1cc(C)n2nc(C(=O)N/N=C/c3cccc(Cl)c3)nc2n1	–	–	–	–	–	32
CC(NC(=O)C1CCN(S(=O)(=O)c2cc([N+](=O)[O-])ccc2Cl)CC1)c1ccccc1 (centres undefined)	–	–	–	–	–	–
COCCN(C(=O)COC(=O)c1cccnc1Cl)c1c(N)n(Cc2ccccc2)c(=O)[nH]c1=O	–	–	–	–	–	–
O=C(Nc1nc2ccc(F)cc2s1)C1CCN(S(=O)(=O)c2cc([N+](=O)[O-])ccc2Cl)CC1	–	–	–	27.4	43.5	–
O=C1NC2(CCCCCC2)C(=O)N1Cc1c(F)cccc1Cl	–	–	–	30.6	–	–
CNc1sc(C(=O)c2cccs2)c(N)c1-c1nc2ccccc2s1	–	–	–	34.0	–	–
COCCCN(C(=O)c1ccccc1)c1nc(-c2ccc(OC)cc2)cs1	–	–	–	–	–	–
COc1ccc(CNC(=O)CCC(=O)N2CCN(S(=O)(=O)c3cc([N+](=O)[O-])ccc3C)CC2)cc1	–	–	–	–	–	–
CN(C)C(CNC(=O)c1ccc(NS(=O)(=O)c2ccc3[nH]c(=O)[nH]c3c2)cc1)c1ccccc1 (centres undefined)	–	–	–	–	–	–
COc1ccc(C2=Nn3c(nnc3-c3ccccc3F)SC2)cc1OC1CCOC1 (centres undefined)	–	–	–	–	–	–
CC(C)(C)n1nnnc1C(c1ccnc2ccccc12)N1CCN(C/C=C/c2ccccc2)CC1 (centres undefined)	–	–	–	–	–	–
CN1CCN(NC(=O)c2ccc(Cl)cc2Cl)CC1	–	–	–	–	–	–
COc1ccc(CC(=O)NNS(=O)(=O)c2ccc([N+](=O)[O-])cc2)cc1OC	–	–	–	–	–	–
CSc1ccc(CCNC(=O)CN2C(=O)c3cccnc3Oc3ccc(C)cc32)cc1	–	–	–	32.9	–	–
COCCNC(=O)CN(C(=O)c1ccc(N2CCCC2)nc1)c1ccccc1	–	–	–	–	–	–
Cc1ccc(N/N=C2\CS(=O)(=O)N(C)c3ccsc32)cc1	–	–	–	–	–	–
CC(Oc1ccc(Cl)cc1Cl)C(=O)NNC(=O)c1ccncc1 (centres undefined)	–	–	–	–	–	–
CC(C)NC(=O)N(C)C[C@@H]1Oc2cc(Br)ccc2S(=O)(=O)N([C@@H](C)CO)C[C@H]1C	–	–	–	–	–	–
SMILES	M5 ag	CHRM5 PAM	M4 ag	CHRM4 antagonist	M5 antag	M4 PAM
Cc1ccc2c(c1C)NC(C(=O)O)C1CC=CC21 (centres undefined)	–	–	–	–	–	–
COC1=CCC2([N+](=O)[O-])CN(CCO)CC1([N+](=O)[O-])C2 (centres undefined)	–	19	–	–	–	–
COc1ccc(S(=O)(=O)N2CCCCC2C(=O)O)cc1OC (centres undefined)	–	21	–	–	–	–
CN1CCN(NC(=O)C2CC2)CC1	–	–	–	32.5	–	–
COc1ccccc1/C=C1\SC(=S)N(C(C(=O)O)c2ccccc2)C1=O (centres undefined)	–	–	–	–	–	–
O=C(CSc1n[nH]c(=O)n1C1CC1)Nc1cc(Cl)ccc1Oc1ccccc1	–	–	–	47	30	–
S=C(Nc1cc(Cl)cc(Cl)c1)NC1CCN(Cc2ccccc2)CC1	–	–	35.5	–	28.4	–
CCc1nnc(NC(=O)c2ccc(S(=O)(=O)N(CC)Cc3ccccc3)cc2)o1	–	–	–	–	–	–
Fc1cccc(F)c1-n1c(CN2CCCC2)csc1=S	–	–	–	68	–	–
CNc1ccc(Br)cc(C(=O)/C=C/c2ccc(OC)cc2OC)c1=O	–	–	–	–	–	–
COCCN(C(=O)COC(=O)c1nc(Cl)ccc1Cl)c1c(N)n(Cc2ccccc2)c(=O)[nH]c1=O	–	–	–	26.9	–	–
COc1cc(/C=C/C(=O)OC(C)C(=O)Nc2c(C)n(C)n(-c3ccccc3)c2=O)ccc1O (centres undefined)	–	–	–	–	–	–
Cc1ncc([N+](=O)[O-])n1CC(=O)Nc1ccccc1Cl	–	–	–	–	–	–
CC1CCC2C(=O)N(c3ccc(NC4CCN(Cc5ccccc5)CC4)c([N+](=O)[O-])c3)C(=O)C2C1 (centres undefined)	–	–	–	29	–	–
NC(=O)N1c2ccccc2C=Cc2ccccc21	–	–	–	–	–	–
O=C(NCc1ccco1)c1nnc(Cc2ccc(Cl)cc2)o1	–	–	–	39.1	–	–
COC(/C(=N/O)c1ccc(Cl)cc1)c1ccccc1 (centres undefined)	–	–	–	28	29	–
CC(C)C(=O)Nc1cccc(-c2nc3ncccc3o2)c1	–	–	–	–	–	–
c1ccc(Cn2nnnc2-c2ccco2)cc1	–	–	–	–	–	37.4
COc1ccc(CCNC(=O)CCCCC(=O)NCCc2ccc(OC)cc2)cc1	–	–	–	–	–	–
Cc1ccc(NS(=O)(=O)c2c(C)[nH]c(C)c2C(=O)N2CCCCC2)cc1C	–	–	–	–	–	–
CCc1nnc(NC(=O)c2ccc(S(=O)(=O)N(C)Cc3ccccc3)cc2)o1	–	–	–	–	–	16.5
CC(=O)Nc1ccc(OCC(=O)c2cc(C)ccc2C)cc1	–	–	–	–	–	19
CN1CCN(CC(=O)N2c3ccccc3Sc3ccccc32)CC1	–	–	–	67	64	–
COc1ccc(CN2CCN(C(=O)CC(C)C)CC2)cc1OC	–	–	–	–	–	–

Assay outcomes (PubChem BioAssay)
